Experiments:
[1] = target: T1, Solute carrier family 15 member 1 (Homo sapiens, UniProt P46059); assay: Inhibition of [14C]Gly-Sar transport by hPEPT1 in Caco-2 cell monolayers; assay type: cell-based
T1 sequence (P46059 whole entry): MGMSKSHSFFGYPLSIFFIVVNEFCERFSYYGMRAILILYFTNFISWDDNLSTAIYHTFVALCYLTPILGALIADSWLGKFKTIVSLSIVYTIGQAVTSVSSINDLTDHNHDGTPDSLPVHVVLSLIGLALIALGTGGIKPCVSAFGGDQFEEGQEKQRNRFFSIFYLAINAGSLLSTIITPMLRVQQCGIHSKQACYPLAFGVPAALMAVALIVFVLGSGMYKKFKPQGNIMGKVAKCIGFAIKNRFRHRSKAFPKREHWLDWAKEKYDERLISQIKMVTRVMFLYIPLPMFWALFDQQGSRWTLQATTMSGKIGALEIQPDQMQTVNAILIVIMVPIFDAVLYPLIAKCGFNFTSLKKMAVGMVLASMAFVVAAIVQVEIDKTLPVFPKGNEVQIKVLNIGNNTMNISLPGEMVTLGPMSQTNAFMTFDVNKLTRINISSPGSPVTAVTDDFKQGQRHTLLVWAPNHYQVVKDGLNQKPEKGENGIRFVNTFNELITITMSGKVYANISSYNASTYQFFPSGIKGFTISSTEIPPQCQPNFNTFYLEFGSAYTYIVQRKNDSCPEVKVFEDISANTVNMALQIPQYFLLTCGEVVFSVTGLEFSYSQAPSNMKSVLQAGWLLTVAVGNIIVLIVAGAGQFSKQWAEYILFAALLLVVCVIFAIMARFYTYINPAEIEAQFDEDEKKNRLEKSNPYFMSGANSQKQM
How it was run: (§1)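 Caco-2 monolayers on Transwell filters, used 25–27 days after seeding (TEER 354 ± 41 […]). Compound at varying concentrations plus 0.5 μCi [14C]-Gly-Sar in apical MES-buffered HBSS (pH 6.0, 0.05% BSA); HEPES buffer (pH 7.4) basolateral. Incubated 5 min at 37 °C with shaking, washed with ice-cold HBSS, and cell-associated radioactivity counted. Inhibition fitted to a Hill-type equation for IC50; Ki derived by Cheng–Prusoff using Gly-Sar Km 1.1 mM. Duplicates in three passages.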

[2] = target: T1, Solute carrier family 15 member 1; assay: Affinity for hPEPT1 in mature Caco-2 cell monolayers using [14C]-Gly-Sar; how it was run: as §1

| Structure (SMILES) | IC50 [1] [µM] | Ki [2] [µM] |
| --- | --- | --- |
| N[C@@H](Cc1ccccc1)C(=O)CCC(=O)OCc1ccccc1 | 915 | 905 |
| N[C@@H](Cc1ccccc1)C(=O)C[C@@H](CC(=O)OCc1ccccc1)C(=O)O | 69 | 68 |
| NC(CC(=O)OCc1ccccc1)C(=O)CCC(=O)O (stereo not given) | 422 | 417 |

More lines, now with the values ahead:

| IC50 [1] [µM] | Ki [2] [µM] | Structure (SMILES) |
| --- | --- | --- |
| 19 | 19 | CC(C)[C@H](N)C(=O)C[C@@H](CC(=O)OCc1ccccc1)C(=O)O |
| 134 | 133 | CC(C)[C@H](N)C(=O)CCC(=O)OCc1ccccc1 |

From ChEMBL document CHEMBL1138751, “Dipeptidomimetic ketomethylene isosteres as pro-moieties for drug transport via the human intestinal di-/tripeptide transporter hPEPT1: design, synthesis, stability, and biological investigations” (J Med Chem, 2004)
